Measurements: ChEMBL document CHEMBL1122228, “1-(Aminomethyl)-6,7-dihydroxytetralin derivatives: synthesis and assessment of dopamine-like effects” (1983)
Calls of active or inactive are those of the source. No cut-off for these calls is given here.

Experiments:
Felis catus [1] = assay: Inhibition of positive chronotropic response induced by stimulation of cardioaccelerator nerve of cat at 1 mg/kg (iv); Inactive; format: functional, organism-based; design: dose 1 mg/kg
Method in brief: (§1)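 Cats of either sex, 4–6 kg, were anesthetized with intraperitoneal pentobarbital sodium (30 mg/kg) and pretreated with atropine sulfate (200 μg/kg) and hexamethonium bromide (10 mg/kg). They were intubated and ventilated, with the chest opened. Bipolar platinum electrodes were placed on the right postganglionic cardioaccelerator nerves, stimulated at 2 Hz for 30 s, 2-ms pulses, supramaximal 20–25 V. Heart rate was recorded. Compounds were given iv up to 1 mg/kg.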

Felis catus [2] = assay: Active dose range of hypotensive effect in cat; range is 0.008-0.032 uM/kg.; format: functional
Felis catus [3] = assay: Inhibition of positive chronotropic response induced by stimulation of cardioaccelerator nerve of cat at 1 mg/kg (iv); format: functional; method in brief: as §1
Felis catus [4] = assay: Ability to lower arterial blood pressure in cat at 1.7 umol/kg; format: functional, Artery
Method in brief: (§2)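 Cats of either sex, 4–6 kg, anesthetized with intraperitoneal pentobarbital sodium (30 mg/kg), intubated and ventilated by respirator. Arterial blood pressure and heart rate were monitored. Test doses ranged from 0.5 to 1.0 mg/kg.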

Felis catus [5] = assay: Ability to lower arterial blood pressure in cat at 3.4 umol/kg; format: functional, Artery; method in brief: as §2

| SMILES | Activity (Felis catus [1]) | also measured |
| --- | --- | --- |
| CCCNCC1CCCc2cc(O)c(O)cc21 (stereo unspecified) | inactive |  |
| CN1CCc2cccc3c2[C@H]1Cc1ccc(O)c(O)c1-3 [APOMORPHINE] |  | Dose range (Felis catus [2]): 0.032 µM/kg; ED50 (Felis catus [3]): 0.022 µmol/kg |
| CC(C)NCC1CCCc2cc(O)c(O)cc21 (stereo unspecified) | inactive |  |
| Br.CN(C)CC1CCCc2cc(O)c(O)cc21 (stereo unspecified) | inactive | BP (Felis catus [4]): 31.5 mmHg; BP (Felis catus [5]): 34.5 mmHg |
| CC(C)N(C)CC1CCCc2cc(O)c(O)cc21 (stereo unspecified) | inactive |  |
| CNCC1CCCc2cc(O)c(O)cc21 (stereo unspecified) | inactive |  |
| CCNCC1CCCc2cc(O)c(O)cc21 (stereo unspecified) | inactive |  |
| CCN(CC)CC1CCCc2cc(O)c(O)cc21 (stereo unspecified) | inactive |  |
